Reference: ChEMBL document CHEMBL1145115, “SAR analysis of adenosine diphosphate (hydroxymethyl)pyrrolidinediol inhibition of poly(ADP-ribose) glycohydrolase” (J Med Chem, 2003)
“And” between values parts separate entries of the source, which are not always exact repeats. Equal values may be shown once.

How the values were obtained:
[1] = target: T1, Poly(ADP-ribose) glycohydrolase (Bos taurus, UniProt O02776); assay: (§1) The compound was tested for its ability to inhibit recombinant bovine polyadenosine diphosphoribose glycohydrolase catalytic fragment (rPARG-CF)
T1 sequence (O02776 whole entry, the tested form may be a part): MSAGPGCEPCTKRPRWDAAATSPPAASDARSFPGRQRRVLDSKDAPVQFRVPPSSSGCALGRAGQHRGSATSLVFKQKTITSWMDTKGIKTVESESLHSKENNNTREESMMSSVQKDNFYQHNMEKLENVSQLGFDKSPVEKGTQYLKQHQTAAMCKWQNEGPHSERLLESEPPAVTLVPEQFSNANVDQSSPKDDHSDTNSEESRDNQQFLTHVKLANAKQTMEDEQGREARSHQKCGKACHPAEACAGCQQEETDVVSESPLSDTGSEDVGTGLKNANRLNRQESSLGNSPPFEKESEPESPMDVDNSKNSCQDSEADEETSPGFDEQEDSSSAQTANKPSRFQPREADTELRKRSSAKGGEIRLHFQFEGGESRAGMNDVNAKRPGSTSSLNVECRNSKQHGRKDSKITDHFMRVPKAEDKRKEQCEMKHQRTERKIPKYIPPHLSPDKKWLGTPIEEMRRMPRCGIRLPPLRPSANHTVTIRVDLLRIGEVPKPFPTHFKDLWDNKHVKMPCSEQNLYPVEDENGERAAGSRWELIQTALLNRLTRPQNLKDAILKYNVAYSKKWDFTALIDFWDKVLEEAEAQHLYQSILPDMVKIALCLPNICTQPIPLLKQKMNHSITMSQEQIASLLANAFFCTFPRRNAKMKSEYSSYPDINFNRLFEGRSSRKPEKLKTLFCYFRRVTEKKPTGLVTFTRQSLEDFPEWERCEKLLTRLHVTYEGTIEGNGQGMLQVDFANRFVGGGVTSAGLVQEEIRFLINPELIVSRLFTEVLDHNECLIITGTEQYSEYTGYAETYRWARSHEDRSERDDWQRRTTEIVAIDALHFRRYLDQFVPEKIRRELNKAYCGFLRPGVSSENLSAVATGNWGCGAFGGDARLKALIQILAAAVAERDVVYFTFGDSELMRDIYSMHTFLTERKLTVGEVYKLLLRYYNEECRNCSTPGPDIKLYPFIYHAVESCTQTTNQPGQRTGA
Outline: (§2)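 PARG activity was measured with 10 µM [α-32P]ADP-ribose polymers as substrate and varying inhibitor concentrations, with an inhibitor-free control. Enzyme was 0.25 ng of bovine thymus PARG, purified with a Red-Sepharose step, or 5 ng of rPARG-CF. Runs were done at least in triplicate. IC50 came from a sigmoidal fit of % activity against log[inhibitor].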

[2] = target: Poly(ADP-ribose) glycohydrolase (Bos taurus) (UniProt O02776); assay: as §1; outline: as §2
Poly(ADP-ribose) glycohydrolase (Bos taurus), sequence (O02776 whole entry): as the sequence (O02776 whole entry, the tested form may be a part) above

[3] = target: Poly(ADP-ribose) glycohydrolase (Bos taurus) (UniProt O02776); assay: (§3) The compound was tested for its ability to inhibit bovine thymus polyadenosine diphosphoribose glycohydrolase (bPARG); outline: as §2
[4] = target: T1, Poly(ADP-ribose) glycohydrolase; assay: as §3; outline: as §2

IC50 [1]	Log IC50 [2]	Log IC50 [3]	IC50 [4]	SMILES
9.5 µM	0.97 µM			NCCCCCCNc1nc2c(N)ncnc2n1C1O[C@H](COP(=O)(O)OP(=O)(O)OC[C@H]2NC[C@H](O)[C@@H]2O)[C@@H](O)[C@H]1O (stereo partly drawn)
510 µM	2.71 µM			CCCCCCNc1ncnc2c1ncn2C1O[C@H](COP(=O)(O)OP(=O)(O)OCC2NC[C@H](O)[C@@H]2O)[C@@H](O)[C@H]1O (stereo partly drawn)
148 µM	2.17 µM	2.45 µM	290 µM	[N-]=[N+]=Nc1nc(N)c2ncn(C3O[C@H](COP(=O)(O)OP(=O)(O)OC[C@H]4NC[C@H](O)[C@@H]4O)[C@@H](O)[C@H]3O)c2n1 (stereo partly drawn)
63 µM	1.8 µM	1.28 µM	19.2 µM	Nc1ncnc2c1ncn2C1O[C@H](COP(=O)(O)OP(=O)(O)OCC2CCCN2)[C@@H](O)[C@H]1O (stereo partly drawn) [ADENOSINE DIPHOSPHATE (HYDROXYMETHYL)PYRROLIDINE]
970 µM			> 1000 µM	Nc1nc2c(ncn2C2O[C@H](COP(=O)(O)OP(=O)(O)OCC3NC[C@H](O)[C@@H]3O)[C@@H](O)[C@H]2O)c(=O)[nH]1 (stereo partly drawn)
570 µM	2.75 µM			Nc1ncnc2c1nc(NCCCCCCNC(=O)C(F)(F)F)n2C1O[C@H](COP(=O)(O)OP(=O)(O)OC[C@H]2NC[C@H](O)[C@@H]2O)[C@@H](O)[C@H]1O (stereo partly drawn)
0.44 µM			0.39 µM	[N-]=[N+]=Nc1nc2c(N)ncnc2n1C1O[C@H](COP(=O)(O)OP(=O)(O)OC[C@H]2NC[C@H](O)[C@@H]2O)[C@@H](O)[C@H]1O (stereo partly drawn)
4.2 µM	0.623 µM	0.48 µM	3.07 µM	Nc1ncnc2c1ncn2C1O[C@H](COP(=O)(O)OP(=O)(O)OCC2C[C@@H](O)CN2)[C@@H](O)[C@H]1O (stereo partly drawn) [ADENOSINE DIPHOSPHATE (HYDROXYMETHYL)PYRROLIDINE MONOALCOHOL]
	2.99 µM	> 3 µM		Nc1nc(O)c2ncn(C3O[C@H](COP(=O)(O)OP(=O)(O)OCC4NC[C@H](O)[C@@H]4O)[C@@H](O)[C@H]3O)c2n1 (stereo partly drawn)
120 µM	2.07 µM			Nc1ncnc2c1nc(Sc1ccc(Cl)cc1)n2C1O[C@H](COP(=O)(O)OP(=O)(O)OC[C@H]2NC[C@H](O)[C@@H]2O)[C@@H](O)[C@H]1O (stereo partly drawn)
1.4 µM and 1 µM			0.33 µM	Nc1ncnc2c1ncn2[C@@H]1O[C@H](CO[P@](=O)(O)O[P@@](=O)(O)OC[C@H]2NC[C@H](O)[C@@H]2O)[C@@H](O)[C@H]1O [ADENOSINE DIPHOSPHATE (HYDROXYMETHYL)PYRROLIDINEDIOL]
